The results in this text go back to ChEMBL document CHEMBL1131467, “Identification and initial structure-activity relationships of a novel class of nonpeptide inhibitors of blood coagulation factor Xa” (J Med Chem, 1998).

Test [1] concerns the target Cationic trypsin (Bos taurus). As to the kind of experiment: Inhibitory activity against bovine trypsin.
For the next test, the target named is Prothrombin (Homo sapiens, UniProt P00734). The test is described as follows: Inhibitory activity against human Thrombin. The method, boiled down:
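Human thrombin at 1 nM final, in Tris 0.05 M, NaCl 0.15 M, 0.1% PEG-8000, pH 7.5, room temperature. Enzyme and compound preincubated 30 min; reaction started with Pefachrome TH (50 μM final). Absorbance at 405 nm followed for 5 min. IC50 is the level that halves control initial velocity; apparent Ki by Cheng-Prusoff, assuming competitive inhibition.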

A further test addresses Coagulation factor X (Homo sapiens, UniProt P00742). As to the kind of experiment: Inhibitory activity against human Coagulation factor X. The method, boiled down:
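Human factor Xa at 1 nM final, in 0.05 M Tris, 0.15 M NaCl, 0.1% PEG-8000, pH 7.5, room temperature. Compound preincubated with enzyme 30 min, then Spectrozyme FXa added (200 μM final). Run in triplicate. IC50 taken from initial velocities; Ki by Cheng-Prusoff, assuming competitive inhibition.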

Coagulation factor X, sequence (P00742 41-179 limits assumed): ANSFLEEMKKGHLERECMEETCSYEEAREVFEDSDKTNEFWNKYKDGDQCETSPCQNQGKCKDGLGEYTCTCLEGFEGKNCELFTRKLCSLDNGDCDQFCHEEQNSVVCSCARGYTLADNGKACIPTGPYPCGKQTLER
Coagulation factor X, sequence (P00742 235-488 limits assumed): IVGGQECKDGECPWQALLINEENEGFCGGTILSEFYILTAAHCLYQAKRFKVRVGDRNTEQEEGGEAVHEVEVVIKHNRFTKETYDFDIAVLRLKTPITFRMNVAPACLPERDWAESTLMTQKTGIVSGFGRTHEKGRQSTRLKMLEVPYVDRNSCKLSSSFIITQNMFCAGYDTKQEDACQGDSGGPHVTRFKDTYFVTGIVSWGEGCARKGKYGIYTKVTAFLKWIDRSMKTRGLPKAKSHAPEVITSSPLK

As usually defined, the IC50 is the concentration that inhibits the measured activity by half. Turning to `COC(=O)C(Cc1cccc(C(=N)N)c1)C(/C=C/c1ccccc1)NC(=O)c1ccc(-c2ccc(OC)cc2)cc1` (stereo unspecified), the results for the IC50 (in test [1]; at Prothrombin; against Coagulation factor X) were 2900 nM, 2700 nM and 80 nM, respectively.

As to `COC(=O)C(Cc1cccc(C(=N)N)c1)C(/C=C/c1ccccc1)NC(=O)c1ccccc1C` (stereo unspecified), half-maximal inhibition against Coagulation factor X (IC50) was put at 1200 nM. In other words, the single-digit micromolar range.

As for `COC(=O)C(Cc1cccc(C(=N)N)c1)C(/C=C/c1ccccc1)NC(=O)c1ccc(-c2ccc(OC)cc2OC)cc1` (stereo unspecified), the IC50 in test [1] came to 2900 nM; against Prothrombin, 3500 nM; at Coagulation factor X, 90 nM.

For the compound `CC(=O)OCC(Cc1cccc(C(=N)N)c1)C(/C=C/c1ccccc1)NC(=O)c1ccc(-c2ccccc2)cc1` (stereo unspecified), the IC50 at Prothrombin was determined as 3800 nM; against Coagulation factor X, 360 nM.

Consider `CCc1cccc(-c2ccc(C(=O)NC(/C=C/c3ccccc3)C(Cc3cccc(C(=N)N)c3)C(=O)OC)cc2)c1` (stereo unspecified), for which the IC50 in test [1] is 2600 nM; on Prothrombin, 1700 nM; against Coagulation factor X it was 390 nM.

Regarding `COC(=O)C(Cc1cccc(C(=N)N)c1)C(/C=C/c1ccccc1)NC(=O)c1cccc(C)c1` (stereo unspecified), the half-inhibitory concentration (IC50) at Coagulation factor X came to 1100 nM.

On Coagulation factor X, `COC(=O)C(Cc1cccc(C(=N)N)c1)C(CCc1ccccc1)NC(=O)c1ccc(-c2ccccc2)cc1` (stereo in doubt; 8a) came in with an IC50 of 60 nM. This IC50 is about 18-fold lower than that of the compound before.

Take `COC(=O)[C@H](Cc1cccc(C(=N)N)c1)[C@@H](CCc1ccccc1)NC(=O)c1ccc(-c2ccccc2)cc1`: the midpoint of inhibition on Coagulation factor X, the IC50, lay at 60 nM. That is a double-digit nanomolar value.

Regarding `COC(=O)C(Cc1cccc(C(=N)N)c1)C(/C=C/c1ccccc1)NC(=O)c1ccc(-c2ccccc2C)cc1` (stereo unspecified), the values for the IC50 (in test [1]; on Prothrombin; against Coagulation factor X) were 3100 nM, 9000 nM and 90 nM, respectively.

Regarding `CCc1ccc(-c2ccc(C(=O)NC(/C=C/c3ccccc3)C(Cc3cccc(C(=N)N)c3)C(=O)OC)cc2)cc1` (stereo unspecified), the IC50 against Coagulation factor X stood at 890 nM.

In turn, `COC(=O)C(Cc1cccc(C(=N)N)c1)C(/C=C/c1ccccc1)NC(=O)c1ccc(C2CCCCC2)cc1` (stereo unspecified) yielded an IC50 at Coagulation factor X of 580 nM.

`COC(=O)C(Cc1cccc(C(=N)N)c1)C(/C=C/c1ccccc1)NC(=O)c1cccc2ccccc12` (stereo unspecified) yielded an IC50 against Coagulation factor X of 790 nM. The IC50 values of the last two compounds are within 1.5-fold of each other.

At Coagulation factor X, `COC(=O)C(Cc1cccc(C(=N)N)c1)C(/C=C/c1ccccc1)NC(=O)c1ccc(Oc2ccccc2)cc1` (stereo unspecified) yielded an IC50 of 1220 nM.

As to `COC(=O)[C@@H](Cc1cccc(C(=N)N)c1)[C@@H](/C=C/c1ccccc1)NC(=O)c1ccccc1`, the IC50 on Coagulation factor X is 2000 nM.

For `N=C(N)c1cccc(CC(C(=O)O)C(/C=C/c2ccccc2)NC(=O)c2ccc(-c3ccccc3)cc2)c1` (stereo unspecified), the IC50 against Prothrombin is 7700 nM; against Coagulation factor X, 2700 nM.

As to `COC(=O)C(Cc1cccc(C(=N)N)c1)C(/C=C/c1ccccc1)NC(=O)c1ccc(-c2ccccc2)cc1` (stereo unspecified), the results for the IC50 against Prothrombin and against Coagulation factor X were 18000 nM and 110 nM, respectively.

At Coagulation factor X, `COC(=O)C(Cc1cccc(C(=N)N)c1)C(CCc1ccccc1)NC(=O)c1ccc(-c2ccccc2)cc1` (stereo in doubt; 8b) came in with a half-inhibitory concentration (IC50) of 310 nM.

Take `CCOc1cccc(-c2ccc(C(=O)NC(/C=C/c3ccccc3)C(Cc3cccc(C(=N)N)c3)C(=O)OC)cc2)c1` (stereo unspecified): the IC50 in test [1] is 3600 nM; at Prothrombin it was 4300 nM; on Coagulation factor X, 180 nM.

On Coagulation factor X, `CN(C)C(=O)C(Cc1cccc(C(=N)N)c1)C(/C=C/c1ccccc1)NC(=O)c1ccc(-c2ccccc2)cc1` (stereo unspecified) had an IC50 of 4400 nM.

With `COC(=O)[C@H](Cc1cccc(C(=N)N)c1)[C@@H](/C=C/c1ccccc1)NC(=O)c1ccccc1`, the IC50 against Coagulation factor X came out at 700 nM.

Turning to `COC(=O)C(Cc1cccc(C(=N)N)c1)C(/C=C/c1ccccc1)NC(=O)c1ccc(-c2cccc(C)c2)cc1` (stereo unspecified), the IC50 against Prothrombin is 7200 nM; on Coagulation factor X, 120 nM.

On Coagulation factor X, `N=C(N)c1cccc(CC(CO)C(/C=C/c2ccccc2)NC(=O)c2ccc(-c3ccccc3)cc2)c1` (stereo unspecified) yielded an IC50 of 650 nM.

For the compound `COC(=O)C(Cc1cccc(C(=N)N)c1)C(/C=C/c1ccccc1)NS(=O)(=O)c1ccc(-c2ccccc2)cc1` (stereo unspecified), half-maximal inhibition against Coagulation factor X (IC50) required 1970 nM.

On to `N=C(N)c1cccc(CCC(/C=C/c2ccccc2)NC(=O)c2ccc(-c3ccccc3)cc2)c1` (stereo unspecified), for which the IC50 at Prothrombin stood at 31000 nM; against Coagulation factor X, 950 nM.

Consider `COC(=O)C(Cc1cccc(C(=N)N)c1)C(/C=C/c1ccccc1)NC(=O)c1ccc(C)cc1` (stereo unspecified), for which it took 600 nM to reach half-maximal inhibition at Coagulation factor X (IC50).

Regarding `COC(=O)C(Cc1cccc(C(=N)N)c1)C(/C=C/c1ccccc1)NC(=O)c1ccc(-c2ccccc2OC)cc1` (stereo unspecified), the IC50 is 1800 nM in test [1], 3300 nM against Prothrombin and 50 nM at Coagulation factor X.

In turn, `COC(=O)C(Cc1cccc(C(=N)N)c1)C(/C=C/c1ccccc1)NC(=O)c1ccc(Cc2ccccc2)cc1` (stereo unspecified) gave an IC50 against Coagulation factor X of 460 nM.

Consider `COC(=O)C(Cc1cccc(C(=N)N)c1)C(/C=C/c1ccccc1)NC(=O)c1ccc(-c2ccc(C)cc2)cc1` (stereo unspecified), for which the IC50 in test [1] was 2800 nM; at Prothrombin, 4800 nM; on Coagulation factor X, 240 nM.

With `COCC(Cc1cccc(C(=N)N)c1)C(/C=C/c1ccccc1)NC(=O)c1ccc(-c2ccccc2)cc1` (stereo unspecified), the IC50 in test [1] came to 10000 nM; on Prothrombin it was 8700 nM; on Coagulation factor X, 540 nM.

At Coagulation factor X, `COC(=O)C(Cc1cccc(C(=N)N)c1)C(/C=C/c1ccccc1)NC(=O)c1ccccc1` (stereo unspecified) registered an IC50 of 700 nM.

As for `CCOc1ccccc1-c1ccc(C(=O)NC(/C=C/c2ccccc2)C(Cc2cccc(C(=N)N)c2)C(=O)OC)cc1` (stereo unspecified), the IC50 in test [1] came to 1800 nM; against Prothrombin, 3800 nM; against Coagulation factor X, 60 nM.

Turning to `COC(=O)C(Cc1cccc(C(=N)N)c1)C(/C=C/c1ccccc1)NC(=O)c1ccc(-c2cccc(OC)c2)cc1` (stereo unspecified), the IC50 in test [1] was 2200 nM; at Prothrombin, 2400 nM; against Coagulation factor X, 110 nM.

In turn, `COC(=O)C(Cc1cccc(C(=N)N)c1)C(/C=C/c1ccccc1)NC(=O)C1CCC(C2CCCCC2)CC1` (stereo unspecified) returned an IC50 on Coagulation factor X of 1120 nM.

For the compound `CCc1ccccc1-c1ccc(C(=O)NC(/C=C/c2ccccc2)C(Cc2cccc(C(=N)N)c2)C(=O)OC)cc1` (stereo unspecified), the results for the IC50 against Prothrombin and on Coagulation factor X were 5300 nM and 380 nM, respectively.

As for `CCOc1ccc(-c2ccc(C(=O)NC(/C=C/c3ccccc3)C(Cc3cccc(C(=N)N)c3)C(=O)OC)cc2)cc1` (stereo unspecified), the concentration for half-maximal inhibition (IC50) in test [1] is 2800 nM; against Prothrombin it was 2000 nM; on Coagulation factor X, 360 nM.

Turning to `COC(=O)C(Cc1cccc(C(=N)N)c1)C(/C=C/c1ccccc1)NC(=O)c1ccc2ccccc2c1` (stereo unspecified), the IC50 against Coagulation factor X turned out to be 160 nM.

For the compound `COC(=O)C(Cc1cccc(C(=N)N)c1)C(/C=C/c1ccccc1)NC(=O)c1ccc(-c2ccc(OC)c(OC)c2)cc1` (stereo unspecified), the IC50 came out at 4700 nM against Prothrombin and 30 nM against Coagulation factor X.
